According to ChEMBL document CHEMBL4028907, “Semisynthesis and Biological Evaluation of Xanthone Amphiphilics as Selective, Highly Potent Antifungal Agents to Combat Fungal Resistance” (J Med Chem, 2017):
Values after ≈ are worked out from the molar mass of the structure shown. Active and inactive are the calls of the source. The calls are words filed in the database; no cut-off is given here.

How the values were obtained:
Fusarium solani [1] = test: Antifungal activity against Fusarium solani MYA3636 after 48 hrs by two fold serial dilution method; assay type: functional; details: MYA3636, 48 h
In short: (§1)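 Moulds grown on potato dextrose agar, 30 °C, 4 days; inoculum adjusted to about 5×10^3 CFU/mL. Two-fold serial dilutions in RPMI-1640 broth, 100 to 0.78 μg/mL final, mixed with equal volume of cell suspension; incubated 30 °C, 48 h. MIC = lowest concentration inhibiting growth, judged visually and by OD530.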

Fusarium solani [2] = test: Antifungal activity against Fusarium solani 62877 after 48 hrs by two fold serial dilution method; assay type: functional; details: Fusarium solani, 62877, 48 h; in short: as §1
Candida albicans [3] = test: Antifungal activity against Candida albicans ATCC11651 after 24 hrs by two fold serial dilution method; assay type: functional; details: ATCC11651, 24 h
In short: (§2)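 Candida grown on Sabouraud dextrose agar at 35 °C for 24 h, adjusted to ~5×10^3 CFU/mL. Two-fold dilutions from 100 to 0.78 μg/mL in Sabouraud dextrose broth, incubated at 35 °C for 24 h. MIC is the lowest concentration inhibiting growth by eye and by OD600. CLSI-based with minor modifications.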

Candida albicans [4] = test: Fungicidal activity against drug resistant Candida albicans DF2672R at 8 times MIC after 4 hrs by time kill assay relative to control; assay type: functional
In short: (§3)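 Cells at 10^5–10^6 CFU/mL exposed to 1×, 2×, 4× or 8× MIC at 35 °C. Samples taken at 0.5, 1, 2, 4, 8 and 24 h, serially diluted in PBS and plated on SDA. CFU counted after 24 h at 35 °C; biological replicates.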

Candida albicans [5] = test: Antifungal activity against Candida albicans ATCC 10231 after 24 hrs by two fold serial dilution method; assay type: functional; details: ATCC 10231, 24 h; in short: as §2
Candida albicans [6] = test: Synergistic antifungal activity against drug resistant Candida albicans DF2672R after 24 hrs in presence of itraconazole by checkerboard assay; assay type: functional
In short: (§4)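 Checkerboard combination of each compound with a second antifungal, following a previously reported procedure. FIC = MIC of A in combination/MIC of A alone + MIC of B in combination/MIC of B alone.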

Candida albicans [7] = test: Antifungal activity against Candida albicans DF1976R after 24 hrs by two fold serial dilution method; assay type: functional; in short: as §2
Klebsiella pneumoniae = test: Antibacterial activity against Klebsiella pneumoniae DM4299 by two fold serial dilution method; assay type: functional
In short: (§5)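 Broth microdilution (CLSI, minor modifications) in Sabouraud dextrose, Mueller−Hinton or RPMI 1640 broth; two-fold serial dilutions of compound from stock to final 100 to 0.78 μg/mL. MIC taken as lowest concentration giving no visible growth.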

Aspergillus flavus [8] = test: Antifungal activity against Aspergillus flavus TCC MYA3631 after 48 hrs by two fold serial dilution method; assay type: functional; details: TCC MYA3631, 48 h; in short: as §1
Fusarium solani [9] = test: Antifungal activity against Fusarium solani 46492 after 48 hrs by two fold serial dilution method; assay type: functional; details: Fusarium solani, 46492, 48 h; in short: as §1
Fusarium solani [10] = test: Antifungal activity against Fusarium solani 52628 after 48 hrs by two fold serial dilution method; assay type: functional; details: Fusarium solani, 52628, 48 h; in short: as §1
Fusarium oxysporum [11] = test: Antifungal activity against Fusarium oxysporum MYA3461 after 48 hrs by two fold serial dilution method; assay type: functional; details: MYA3461, 48 h; in short: as §1
Candida albicans [12] = test: Antifungal activity against Candida albicans ATCC90028 after 24 hrs by two fold serial dilution method; assay type: functional; details: ATCC90028, 24 h; in short: as §2
Candida albicans [13] = test: Ratio of MIC against drug resistant Candida albicans DF2672R measured after 30 passages to MIC against drug resistant Candida albicans DF2672R measured before 30 passages by two fold serial dilution method; assay type: functional
In short: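 Serial passage: cells from duplicate tubes at 0.5× MIC adjusted to ~5×10^3 CFU/mL and used as the inoculum for the next broth microdilution MIC, 24 h at 35 °C. Repeated for 27–30 passages, with biological replicates.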

Candida albicans [14] = test: Antifungal activity against drug resistant Candida albicans DF2672R after 24 hrs by two fold serial dilution method; assay type: functional; in short: as §2
Fusarium oxysporum [15] = test: Antifungal activity against Fusarium oxysporum 64530 after 48 hrs by two fold serial dilution method; assay type: functional; details: Fusarium oxysporum, 64530, 48 h; in short: as §1
Candida albicans [16] = test: Fungicidal activity against drug resistant Candida albicans DF2672R after 0.5 to 24 hrs by time kill assay; assay type: functional; in short: as §3
Candida albicans [17] = test: Synergistic antifungal activity against drug resistant Candida albicans DF2672R after 24 hrs in presence of miconazole by checkerboard assay; assay type: functional; in short: as §4
Candida albicans [18] = test: Synergistic antifungal activity against drug resistant Candida albicans DF2672R after 24 hrs in presence of natamycin by checkerboard assay; assay type: functional; in short: as §4
Pseudomonas aeruginosa = test: Antibacterial activity against Pseudomonas aeruginosa DM23155 by two fold serial dilution method; assay type: functional; in short: as §5
Lipid bilayer [19] = test: Induction of membrane permiablization in calcein loaded DOPC/DOPE/PI large unilamellar vesicles assessed as calcein leakage at 1:4 compound to lipid ratio after 1 to 2 hrs by fluorescence assay relative to control
In short: (§6)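 LUVs (DOPC/DOPE/PI 2:1:1 with 15 wt % ergosterol, about 100 nm) made by film hydration and extrusion, loaded with 80 mM calcein in HEPES buffer pH 7.4. Free dye removed by G-50 column. Compound added in 0.5% DMF at 50 μM final phospholipid. Emission read at 520 nm (excitation 490 nm); leakage normalized to 1% Triton X-100.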

Candida albicans [20] = test: Antifungal activity against Candida albicans ATCC24433 after 24 hrs by two fold serial dilution method; assay type: functional; details: ATCC24433, 24 h; in short: as §2
Candida albicans [21] = test: Synergistic antifungal activity against drug resistant Candida albicans DF2672R after 24 hrs in presence of terbinafine by checkerboard assay; assay type: functional; in short: as §4
[22] = Selectivity index, ratio of HC50 for New Zealand white rabbit RBC to MIC for Candida albicans ATCC 10231
Candida albicans [23] = test: Induction of membrane permiablization in drug resistant Candida albicans DF2672R at 4 times MIC after 1 to 2 hrs by SYTOX green dye based spectrofluorometric assay; assay type: functional
In short: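 Overnight cultures washed and resuspended in PBS at OD600 0.2, then loaded with 0.3 μM SYTOX Green in the dark. After the signal stabilised, compound in PBS/DMF was added (final DMF 0.5%; 0.5% DMF as control). Fluorescence (ex 504/em 523 nm) followed continuously for 1–2 h; biological replicates.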

Aspergillus fumigatus [24] = test: Antifungal activity against Aspergillus fumigatus TCC 90906 after 48 hrs by two fold serial dilution method; assay type: functional; details: TCC 90906, 48 h; in short: as §1
Bacillus cereus = test: Antibacterial activity against Bacillus cereus ATCC11778 by two fold serial dilution method; assay type: functional; in short: as §5
Candida albicans [25] = test: Synergistic antifungal activity against drug resistant Candida albicans DF2672R after 24 hrs in presence of amphotericin B by checkerboard assay; assay type: functional; in short: as §4
Staphylococcus aureus [26] = test: Antibacterial activity against methicillin resistant Staphylococcus aureus DM21455 by two fold serial dilution method; assay type: functional
In short: (§7)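 Broth microdilution per CLSI guidelines with minor modifications, run in Mueller−Hinton broth; MIC is the lowest concentration giving no visible growth.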

[27] = Cytotoxicity against human corneal fibroblasts assessed as cell viability up to 100 uM after 4 hrs by LDH assay relative to control; assay type: cell-based, Corneal fibroblast; details: read-out: Activity
In short: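 LDH release assay on human corneal fibroblasts seeded at 10000 cells per well, exposed to a range of compound concentrations up to 100 μM. 1% Triton X-100 served as positive control and 0.5% DMSO as negative control; biological replicates.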

Aspergillus flavus [28] = test: Antifungal activity against Aspergillus flavus TCC 204304 after 48 hrs by two fold serial dilution method; assay type: functional; details: TCC 204304, 48 h; in short: as §1
Lipid bilayer [29] = test: Induction of membrane permiablization in calcein loaded DOPC/DOPE/PI large unilamellar vesicles assessed as calcein leakage at 1:8 compound to lipid ratio after 1 to 2 hrs by […] fluorescence assay relative to control; in short: as §6
Staphylococcus aureus [30] = test: Antibacterial activity against methicillin resistant Staphylococcus aureus DM9808R by two fold serial dilution method; assay type: functional; in short: as §7
Aspergillus brasiliensis = test: Antifungal activity against Aspergillus brasiliensis TCC16404 after 48 hrs by two fold serial dilution method; assay type: functional; details: TCC16404, 48 h; in short: as §1
Aspergillus fumigatus [31] = test: Antifungal activity against Aspergillus fumigatus TCC MYA3626 after 48 hrs by two fold serial dilution method; assay type: functional; details: TCC MYA3626, 48 h; in short: as §1
Candida albicans [32] = test: Synergistic antifungal activity against drug resistant Candida albicans DF2672R after 24 hrs in presence of posaconazole by checkerboard assay; assay type: functional; in short: as §4
Staphylococcus aureus [33] = test: Antibacterial activity against Staphylococcus aureus DM4001R by two fold serial dilution method; assay type: functional; in short: as §5
Candida albicans [34] = test: Fungicidal activity against drug resistant Candida albicans DF2672R at 8 times MIC after 24 hrs by time kill assay relative to control; assay type: functional; in short: as §3
Candida albicans [35] = test: Antifungal activity against drug resistant Candida albicans DF2672R infected C57BL6 mouse cornea at 5% administered topically for every 20 mins during the first hour and every 1 hr during the next 6 hrs by serial dilution method; assay type: functional
In short: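 C57BL6 mice aged 7–8 weeks (19–23 g), immunosuppressed with cyclophosphamide 100 mg/kg ip at 4 days and 1 day before infection and on day 1 after. Left cornea scratched under xylazine/ketamine, then 20 μL of ~5×10^7 CFU/mL yeast in PBS applied. Treatment started 1 day later; PBS served as control; four mice per group. Corneal fungal load counted by serial dilution plating on SDA.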

Row | SMILES | MIC (Fusarium solani [1]) [µg/mL] | MIC (Fusarium solani [2]) [µg/mL] | MIC (Candida albicans [3]) [µg/mL] | MIC (Candida albicans [5]) [µg/mL] | MIC (Candida albicans [7]) [µg/mL] | MIC (Aspergillus flavus [8]) [µg/mL] | MIC (Fusarium solani [9]) [µg/mL] | MIC (Fusarium solani [10]) [µg/mL] | MIC (Fusarium oxysporum [11]) [µg/mL] | MIC (Candida albicans [12]) [µg/mL] | MIC (Candida albicans [14]) [µg/mL] | MIC (Fusarium oxysporum [15]) [µg/mL] | MIC (Candida albicans [20]) [µg/mL] | Selectivity Index [22] | MIC (Aspergillus fumigatus [24]) [µg/mL] | MIC (Aspergillus flavus [28]) [µg/mL] | MIC (Aspergillus brasiliensis) [µg/mL] | MIC (Aspergillus fumigatus [31]) [µg/mL] | other results
1 | CCCCN(CCCC)CC(O)COc1cc2oc3cc(OCC(O)CN(CCCC)CCCC)c(OC)c(CC=C(C)C)c3c(=O)c2c(O)c1CC=C(C)C (configuration not stated) | 3.13 (≈ 4.01 µM) | 6.25 (≈ 8 µM) | 3.13 (≈ 4.01 µM) | 3.13 (≈ 4.01 µM) | 3.13 (≈ 4.01 µM) | 12.5 (≈ 16 µM) | 6.25 (≈ 8 µM) | 6.25 (≈ 8 µM) | 3.13 (≈ 4.01 µM) | 3.13 (≈ 4.01 µM) | 3.13 (≈ 4.01 µM) | 6.25 (≈ 8 µM) | 3.13 (≈ 4.01 µM) | > 128 | 12.5 (≈ 16 µM) | 12.5 (≈ 16 µM) | 3.13 (≈ 4.01 µM) | 6.25 (≈ 8 µM) | Activity (Candida albicans [4]): 99.9%; fractional inhibitory concentration index (FICI) (Candida albicans [6]): 0.63; MIC (Klebsiella pneumoniae): > 50 µg/mL; Ratio (Candida albicans [13]): 2; Activity (Candida albicans [16]): Dose-dependent effect; fractional inhibitory concentration index (FICI) (Candida albicans [17]): 0.81; fractional inhibitory concentration index (FICI) (Candida albicans [18]): 0.91; MIC (Pseudomonas aeruginosa): > 50 µg/mL; Activity (Lipid bilayer [19]): 55.4%; fractional inhibitory concentration index (FICI) (Candida albicans [21]): 0.29; Activity (Candida albicans [23]): Active; MIC (Bacillus cereus): > 50 µg/mL; fractional inhibitory concentration index (FICI) (Candida albicans [25]): 0.64; MIC (Staphylococcus aureus [26]): > 50 µg/mL; viability at 4 h [27]: > 99%; Activity (Lipid bilayer [29]): 25.8%; MIC (Staphylococcus aureus [30]): > 50 µg/mL; fractional inhibitory concentration index (FICI) (Candida albicans [32]): 0.91; MIC (Staphylococcus aureus [33]): > 50 µg/mL
2 | C[C@@H]1C/C=C/C=C/C=C/C=C/[C@H](O[C@@H]2O[C@H](C)[C@@H](O)[C@H](N)[C@@H]2O)C[C@@H]2O[C@](O)(C[C@@H](O)C[C@H]3O[C@@H]3/C=C/C(=O)O1)C[C@H](O)[C@H]2C(=O)O [NATAMYCIN] | 6.25 (≈ 9.39 µM) | 25 (≈ 37.6 µM) | 6.25 (≈ 9.39 µM) | 6.25 (≈ 9.39 µM) | 6.25 (≈ 9.39 µM) | > 50 | 6.25 (≈ 9.39 µM) | 6.25 (≈ 9.39 µM) | 3.13 (≈ 4.7 µM) | 6.25 (≈ 9.39 µM) | 6.25 (≈ 9.39 µM) | 6.25 (≈ 9.39 µM) | 6.25 (≈ 9.39 µM) | 18.1 | 6.25 (≈ 9.39 µM) | > 50 | 6.25 (≈ 9.39 µM) | 6.25 (≈ 9.39 µM) | Activity (Candida albicans [34]): 99.9%; Activity (Candida albicans [35]): Active
